# Source: PubChem (several laboratories)
# GRIN3A LBD mod: modulators (binders) of human NR3A ligand-binding domain; Tm shift relative to glycine control, % at 25 µM; NR3A LBD differential scanning fluorimetry, Tm shift; 0% = protein alone, 100% = glycine-bound protein; actives 2.5% (n = 340,000); AID 1259313;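 active means melting temperature shift of at least 10% of the positive control shift, at one fixed dose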
# iPSC survival up: increases survival of single human iPS cells; hiPSC single-cell survival, ATPlite luminescence; 100% = ROCK inhibitor wells, 0% = DMSO; survival enhancement, % at 20 µM; actives 0.044% (n = 360,000); AID 602274; in the data active means survival enhancement above about 18%;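 further: cells exposed to compounds for 16 hours before the ATP read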
# FAS-TE inh: blocks the thioesterase domain of human fatty acid synthase. inhibition, % at 15 µM. P49327. recombinant FAS-TE, OMFH fluorogenic substrate, fluorescence endpoint. AID 602261. actives 0.67% (n = 360,000);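 active means compounds whose normalised, plate-corrected inhibition of enzyme fluorescence in the single-dose primary screen is 50% or more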;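 further: 0% = DMSO with enzyme and 100% = substrate without enzyme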
# Target sequence (P49327 whole entry, looked up, the tested form may be a part): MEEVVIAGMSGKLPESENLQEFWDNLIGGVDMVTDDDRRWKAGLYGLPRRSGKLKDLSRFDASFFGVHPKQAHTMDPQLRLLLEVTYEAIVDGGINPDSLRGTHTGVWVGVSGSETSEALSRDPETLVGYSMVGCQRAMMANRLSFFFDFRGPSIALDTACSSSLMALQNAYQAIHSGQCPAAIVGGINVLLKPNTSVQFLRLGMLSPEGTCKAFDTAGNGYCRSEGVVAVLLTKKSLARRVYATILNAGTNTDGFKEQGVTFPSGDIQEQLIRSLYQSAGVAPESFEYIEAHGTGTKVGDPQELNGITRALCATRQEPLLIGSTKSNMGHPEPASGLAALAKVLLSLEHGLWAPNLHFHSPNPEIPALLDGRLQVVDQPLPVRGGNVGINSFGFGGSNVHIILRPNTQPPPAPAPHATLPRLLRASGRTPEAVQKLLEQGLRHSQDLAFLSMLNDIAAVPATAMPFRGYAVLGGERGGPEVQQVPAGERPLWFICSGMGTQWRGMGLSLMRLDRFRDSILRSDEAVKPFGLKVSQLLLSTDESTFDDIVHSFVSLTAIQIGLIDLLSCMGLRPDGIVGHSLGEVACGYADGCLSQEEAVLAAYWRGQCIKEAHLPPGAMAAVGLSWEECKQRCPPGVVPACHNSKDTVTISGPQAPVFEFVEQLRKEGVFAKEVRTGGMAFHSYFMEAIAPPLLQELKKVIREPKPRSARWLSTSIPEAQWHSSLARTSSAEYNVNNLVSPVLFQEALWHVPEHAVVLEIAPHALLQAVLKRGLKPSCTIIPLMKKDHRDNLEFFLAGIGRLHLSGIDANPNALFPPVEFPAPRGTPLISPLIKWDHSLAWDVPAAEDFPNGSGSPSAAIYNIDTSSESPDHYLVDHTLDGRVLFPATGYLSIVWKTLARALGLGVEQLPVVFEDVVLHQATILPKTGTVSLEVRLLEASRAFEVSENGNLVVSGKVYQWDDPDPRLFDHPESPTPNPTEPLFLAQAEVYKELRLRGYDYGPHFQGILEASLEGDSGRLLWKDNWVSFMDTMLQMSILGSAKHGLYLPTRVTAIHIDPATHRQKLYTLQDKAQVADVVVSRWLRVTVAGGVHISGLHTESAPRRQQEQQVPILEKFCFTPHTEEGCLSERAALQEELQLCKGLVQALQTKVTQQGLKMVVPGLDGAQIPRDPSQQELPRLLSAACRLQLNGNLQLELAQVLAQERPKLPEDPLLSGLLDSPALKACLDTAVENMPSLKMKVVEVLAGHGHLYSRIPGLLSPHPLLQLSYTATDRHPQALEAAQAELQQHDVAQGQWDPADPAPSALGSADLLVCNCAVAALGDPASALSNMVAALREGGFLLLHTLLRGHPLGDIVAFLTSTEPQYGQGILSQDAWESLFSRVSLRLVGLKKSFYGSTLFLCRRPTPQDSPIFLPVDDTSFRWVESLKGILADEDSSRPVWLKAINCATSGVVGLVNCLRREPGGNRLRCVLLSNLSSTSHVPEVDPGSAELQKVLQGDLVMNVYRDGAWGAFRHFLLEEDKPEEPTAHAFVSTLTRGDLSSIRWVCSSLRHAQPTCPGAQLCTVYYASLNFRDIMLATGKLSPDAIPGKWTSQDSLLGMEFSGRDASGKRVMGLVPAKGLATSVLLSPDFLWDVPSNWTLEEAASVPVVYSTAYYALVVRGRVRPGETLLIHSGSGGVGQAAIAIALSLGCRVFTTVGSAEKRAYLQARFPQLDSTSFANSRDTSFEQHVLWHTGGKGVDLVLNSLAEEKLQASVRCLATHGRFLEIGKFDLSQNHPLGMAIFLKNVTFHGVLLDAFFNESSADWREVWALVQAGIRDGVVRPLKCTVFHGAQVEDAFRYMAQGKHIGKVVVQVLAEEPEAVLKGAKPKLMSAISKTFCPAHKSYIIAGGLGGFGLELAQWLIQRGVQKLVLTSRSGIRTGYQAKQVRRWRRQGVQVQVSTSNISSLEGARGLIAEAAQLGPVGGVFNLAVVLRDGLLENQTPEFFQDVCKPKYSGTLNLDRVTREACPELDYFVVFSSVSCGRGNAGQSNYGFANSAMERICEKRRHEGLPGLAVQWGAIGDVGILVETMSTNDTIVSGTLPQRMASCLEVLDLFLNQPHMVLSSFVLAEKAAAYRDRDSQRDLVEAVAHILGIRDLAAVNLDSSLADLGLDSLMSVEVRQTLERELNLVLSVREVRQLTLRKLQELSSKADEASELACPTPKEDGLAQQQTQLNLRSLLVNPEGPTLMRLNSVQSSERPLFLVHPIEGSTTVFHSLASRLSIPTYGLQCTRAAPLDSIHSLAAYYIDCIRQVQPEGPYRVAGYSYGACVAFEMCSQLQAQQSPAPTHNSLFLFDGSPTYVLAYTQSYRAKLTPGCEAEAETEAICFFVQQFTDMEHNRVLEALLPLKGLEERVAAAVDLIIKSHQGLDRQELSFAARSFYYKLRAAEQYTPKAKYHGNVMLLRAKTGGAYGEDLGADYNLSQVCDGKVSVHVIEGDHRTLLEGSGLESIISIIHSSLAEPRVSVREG
# Arr AP2 block: blocks beta-arrestin peptide binding to AP2 adaptin; FITC-arrestin peptide / GST-AP2 beads, flow cytometry; AP2 beta2 appendage carries R879A mutation; inhibition, % at 10 µM; actives 0.31% (n = 340,000);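 active means inhibition above a set limit, near 3 SD of compounds lacking own fluorescence, cut at about 54% in these data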;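 further: plate controls were DMSO wells for no effect and 5 µM unlabelled arrestin peptide for full effect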
#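 test system = AP2 appendage R879A on GSH beads | buffer or medium = PBS plus Tween 20 (0.05%) and BSA (0.1%) | incubation = 12 min plus 1 h, RT | detection = bead flow cytometry, FITC channel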
# Cardio protect: protects H9c2 cardiomyocytes from peroxide injury; actives 0.63% (n = 360,000); protection from H2O2 cell death, % at 20 µM; H2O2 injury protection, ATPLite, 2 h; AID 588492;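 active means compounds giving at least 50% protection of heart cells from peroxide-induced death in the single-dose screen, raw or plate-pattern-corrected value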;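 further: 0% = DMSO wells with peroxide and 100% = DMSO wells without peroxide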
# SENP1 FRET inh: SENP1 (human) catalytic domain inhibition; recombinant SENP1 catalytic domain, CyPet-SUMO1-YPet FRET cleavage; Q9P0U3; inhibition, % at 10 µM; AID 624204; actives 0.21% (n = 360,000);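 active means inhibition at least 30% at 10 µM, raw YFP signal under a set limit, fluorescence ratio 0.5 to 1.5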;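 further: 0% = enzyme with DMSO and 100% = no enzyme wells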
#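 Test system: recombinant human SENP1 catalytic domain, His6-tagged / Medium: pH 8 Tris buffer with EDTA, NaCl, BME, BSA, NP40, catalase / Also added: SUMO1 FRET substrate flanked by Cypet and Ypet, 25 nM / Times: 50 min reaction at room temperature / Signal: FRET, CFP and YFP emission / Control set: no-enzyme low control and enzyme-plus-DMSO high control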
# * = called active by the depositor; . = no result shown. Hits are enriched below; roughly 4% of the tested compounds scored in any of these assays.
SMILES,GRIN3A LBD mod,iPSC survival up,FAS-TE inh,Arr AP2 block,Cardio protect,SENP1 FRET inh
COc1ccccc1NC(=O)NCCc1c[nH]c2ccccc12,-3.5,1.0,-0.2,-4.9,-6.3,2.9
CCc1nc2ccccc2c(C(=O)OCc2nc3ccccc3c(=O)[nH]2)c1C,-3.9,-2.0,2.4,8.3,55.7*,-6.6
CNC(=O)N(O)C1N(/N=C/c2ccc(N(C)C)cc2)C(=S)SC1(C)C (stereo not drawn),0.0,0.6,2.0,-2.4,9.9,-22.9
Cc1cc(-c2nn3c(-c4ccccc4)nnc3s2)c2ccccc2n1,-0.2,4.0,8.9,32.0,64.3*,-4.9
O=C(N/N=C/c1cc(Br)ccc1O)Nc1ccccc1,27.7*,-0.7,3.6,1.1,47.5,-132.0
Cc1cccc(NC(=O)/C=C/c2ccc([N+](=O)[O-])s2)c1,12.4*,-2.0,-0.2,-10.2,-5.4,-28.4
Cc1cccc(N2CCc3c2nc2ccc(Br)cc2c3N)c1,37.3*,0.0,32.0,4.6,-19.4,-17.6
CCOc1ccc(-n2c(=S)sc3c(=O)n(-c4ccc(F)cc4)c(SCC(=O)O)nc32)cc1,14.9*,0.8,-2.9,1.2,0.6,1.3
CC(C)CC(COCc1ccc([N+](=O)[O-])cc1)N1CCN(C(=O)c2ccc(C(F)(F)F)cc2)CCC1=O (stereo not drawn),-1.8,-0.5,56.8*,-4.0,4.0,0.5
CC1(C)Cc2cccc(OC(=O)NC3CCCCC3)c2O1,.,-0.5,-4.9,.,.,3.0
CC(C)C12CN3CC(C(C)C)(CN(C1)C3c1ccccc1O)C2=O (stereo not drawn),-1.0,21.3*,0.9,9.2,2.2,1.3
O=C(Nc1ccc(Br)c2ccccc12)c1ccc2ccccc2c1O,19.5*,-0.5,34.8,1.6,-19.7,-25.0
CC1=C(C(=O)N2CCOCC2)CC(CC(=O)NCCCN(C)C)C(=O)N1CCCN1CCCC1=O (stereo not drawn),.,0.6,-3.0,.,.,-1.4
O=C(Nc1ccc(F)cc1)c1ccc(S(=O)(=O)N2CCCC2)cc1,-1.2,-0.4,2.1,-0.1,2.4,1.9
Cc1nc(-c2ccc(F)cc2)c(CC(=O)N(C)CC(=O)Nc2ccc(Cl)c(C(F)(F)F)c2)s1,12.1*,0.7,32.6,-1.1,-11.3,1.4
CSc1ccc(CN2CCC(C)(Oc3ccc(-n4ccnc4)cc3)C2)cc1 (stereo not drawn),.,-2.1,0.8,.,-4.2,-1.9
Cc1ccc(C(=O)CCC(=O)OCc2nnc(-c3ccccc3)o2)cc1,0.9,-0.1,15.2,-8.4,-6.0,2.3
C/C=C/C(=O)Nc1cccc(C(F)(F)F)c1,-0.6,0.0,8.0,11.2,0.7,1.3
CC(C)Oc1ccc(Br)cc1C(=O)N/N=C/c1c[nH]c2ccccc12,10.8*,1.4,14.9,4.6,-3.0,-2.5
CC1=Nc2ccccc2/C1=C\c1nc(-c2ccc(F)cc2)oc1O,30.2*,-0.9,-51.6,12.1,-8.6,-25.9
NS(=O)(=O)c1ccc(NC(=O)Nc2ccc(S(N)(=O)=O)cc2)cc1,0.5,0.0,-3.0,-9.0,3.7,2.6
Nc1ccc(N)c(C(=O)O)c1,-0.9,-0.7,-6.8,32.6,-12.6,37.5*
CN(C)c1ccc(/C=C/c2nc3ccccc3s2)cc1,10.9*,-5.8,15.2,12.5,-40.2,-22.5
COc1cc(/C=N/Nc2nc(N3CCCC3)nc(N3CCCC3)n2)ccc1O,-1.6,-2.3,-4.7,13.1,5.6,-0.5
Cc1cc(C)n2nc(CNS(=O)(=O)c3ccc(C(C)(C)C)cc3)nc2n1,.,-1.8,-4.3,.,-2.1,-0.4
SMILES,GRIN3A LBD mod,iPSC survival up,FAS-TE inh,Arr AP2 block,Cardio protect,SENP1 FRET inh
Cc1ccc(C(=O)Cc2ccccc2)c(O)c1,-1.0,0.9,17.4,-21.0,-2.7,2.1
COc1ccc(/C=C/c2ccc3cccc(O)c3n2)cc1Br,37.0*,0.1,8.6,0.5,62.0*,2.0
N#CCCN(Cc1cccnc1)S(=O)(=O)c1ccc(S(=O)(=O)NC2CCCCC2)cc1,13.7*,-0.1,-4.8,31.0,-6.6,3.7
CCCCC(=O)N(C)c1c(CC)nc2c(OCC(=O)c3ccc(Cl)cc3Cl)cccn12,.,-0.7,1.3,.,-4.5,-56.0
CCC(C)c1ccccc1NC(=O)c1cc2cccc([N+](=O)[O-])c2[nH]1 (stereo not drawn),-1.8,-0.6,36.4,20.1,-1.9,-2.9
CCOc1cccc(C=NNc2ccc(S(=O)(=O)Nc3ccccc3C(=O)O)cc2[N+](=O)[O-])c1O,16.7*,6.3,5.7,1.1,-1.8,3.5
Cc1ccc(NC(=O)Cn2nnc(C(=O)NCc3ccco3)c2N)cc1,-0.3,-0.2,-8.6,1.3,-3.1,0.2
CSCCC(c1nc2ccccc2[nH]1)n1c(=O)c(-c2ccco2)nc2ccccc21 (stereo not drawn),.,.,.,.,.,-30.6
Cc1ccc2nc(-c3ccc(NC(=O)CSc4ccccc4)cc3)[nH]c2c1,29.1*,-0.6,-5.6,-6.8,17.3,-0.8
Cc1ccc(NC(=O)Nc2cccc3ccccc23)cc1,-11.2,-0.5,-0.6,27.1,-0.9,1.1
CCc1ccccc1NC1c2ccccc2C(=O)N1c1cc(C)ccn1 (stereo not drawn),16.6*,-2.4,4.8,-1.8,6.5,1.8
CC(=O)Nc1ccc(NC(=O)/C=C/c2ccc3c(c2)OCO3)cc1,1.7,-1.1,-6.4,10.8,1.9,0.9
COc1cccc(NC(=O)CN(C)C(=O)/C=C/c2cn(-c3ccccc3)nc2-c2ccc(C)cc2)c1,16.6*,-0.5,34.4,0.4,13.4,-0.2
COc1ccc(C(O)(CCC(C)C)C(CN2CCOCC2)c2ccc(Cl)cc2)cc1 (stereo not drawn),16.3*,-0.2,23.3,11.9,-13.6,-1.1
CC(C)(C)OC(=O)N1CCc2onc(-c3ccc(N)cc3)c2C1=O,.,0.6,-3.7,.,24.3,-4.0
CCCC#Cc1ccc2c(c1)O[C@@H](CN(C)Cc1ccc3c(c1)OCO3)[C@H](C)CN([C@@H](C)CO)S2(=O)=O,.,-2.4,23.0,.,-2.7,-3.0
CCCCC[C@@H](C)N1C[C@@H](COCc2ccccc2)Oc2cc(N3CCC[C@@H]3COC)ccc2S1(=O)=O,.,-0.4,21.9,.,.,-1.8
CC1=C(C(=O)N2CCCCCC2)CC(CC(=O)NCCCN(C)C)C(=O)N1CCCN1CCCC1=O (stereo not drawn),.,-2.1,-1.8,.,.,-1.7
Cc1ccc2sc(NNC(=O)c3cc(=O)c4ccccc4o3)nc2c1C,-1.2,-0.6,10.7,20.7,56.1*,26.1
